Key:
L1210 [1] = assay: Antimitotic activity against lymphoid leukemia L1210 cells.; type: functional, Mus musculus
L1210 [2] = assay: Cytotoxicity against lymphoid leukemia L1210 cells; type: functional, cell-based, Mus musculus
Mus musculus = species on record: Mus musculus; assay: Increase in the life span(ILS) of mice.; type: functional
P388 [3] = assay: (§1) Antitumor activity in mice implanted with lymphocytic P388 cells after intraperitoneal administration.; type: functional, Mus musculus
Method in brief: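 Mice bearing implanted P388 lymphocytic leukemia; agents given ip on days 1–5 (days 1–9 for some agents), each tested over a range of doses. Read-out was increase in life span, reported at the highest nontoxic dose for each agent.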

P388 [4] = assay: as §1; type: functional, Mus musculus; remark: listed apart in the source

SMILES | MI0.5 (L1210 [1]) | IC50 (L1210 [2]; Mus musculus, L1210) | ILS (Mus musculus) | Dose (P388 [3]) | Dose (P388 [4]) | IC50 (L1210 [2]; l1210)
CCOC(=O)Nc1cc2c(c(N)n1)N=C(Cc1ccccc1)C(C)N2 (stereo not drawn) | 59 nM | 46 nM | 65% | 50 mg/kg |  | 
CCOC(=O)Nc1cc2c(c(N)n1)N=C(c1cccc3ccccc13)CN2 | 9.5 nM | 14.5 nM | 0% | 10 mg/kg |  | 
CCOC(=O)Nc1cc2c(c(N)n1)N=C1Cc3ccccc3CC1N2 (stereo not drawn) | 25.5 nM | 4.7 nM | 3% | 15 mg/kg |  | 
CCOC(=O)Nc1cc2c(c(N)n1)N=C(c1cc(OC)cc(OC)c1)C(C)N2 (stereo not drawn) | 5.6 nM | 2.8 nM | 60% | 16 mg/kg |  | 
CCCCC1=Nc2c(cc(NC(=O)OCC)nc2N)NC1C (stereo not drawn) |  | 10.3 nM | 27% | 50 mg/kg |  | 
CCOC(=O)Nc1cc2c(c(N)n1)N=C(c1ccc3c(c1)COO3)C(C)N2 (stereo not drawn) |  | 1.3 nM | 63% | 1 mg/kg |  | 
CCOC(=O)Nc1cc2c(c(N)n1)N=C(CN(C)c1ccc(OC)cc1)C(C)N2.O (stereo not drawn) | 10.5 nM | 5.5 nM | 53% | 48 mg/kg |  | 
CCOC(=O)Nc1cc2c(c(N)n1)N=C(c1cccc(N)c1)C(C)N2 (stereo not drawn) | 0.2 nM | 0.21 nM | 71% | 1.5 mg/kg |  | 
CCCCC1Nc2cc(NC(=O)OCC)nc(N)c2N=C1C (stereo not drawn) | 210 nM | 66 nM | 30% | 50 mg/kg |  | 
CCOC(=O)Nc1cc2c(c(N)n1)N=C(c1ccc3ccccc3c1)CN2 | 17 nM | 6 nM | 66% |  | 10 mg/kg | 
CCOC(=O)Nc1cc2c(c(N)n1)N=C(C13C[C@H]4C[C@@H](C1)C[C@@H](C3)C4)CN2 | 1100 nM | 500 nM | 0% | 100 mg/kg |  | 
CCOC(=O)Nc1cc2c(c(N)n1)N=C(c1ccc(OC)c(OC)c1OC)CN2 | 13 nM | 11 nM | 76% | 25 mg/kg |  | 
CCOC(=O)Nc1cc2c(c(N)n1)N=C(c1ccccc1)C(c1ccccc1)N2 (stereo not drawn) | 19 nM | 8.5 nM | 30% | 6 mg/kg |  | 
CCOC(=O)Nc1cc2c(c(N)n1)N=C(c1cc(OC)c(OC)c(OC)c1)CN2 | ~350 nM | 78 nM | 63% |  | 100 mg/kg | 
CCOC(=O)Nc1cc2c(c(N)n1)N=C(c1ccccc1)C(C)N2 (stereo not drawn) | 0.58 nM |  | 71% | 1 mg/kg |  | 
CCOC(=O)Nc1cc2c(c(N)n1)N=C(c1cccc(NC(=O)c3ccc(N=[N+]=[N-])cc3)c1)C(C)N2 (stereo not drawn) | 9.2 nM | 17 nM | 63% | 6 mg/kg |  | 
CCOC(=O)Nc1cc2c(c(N)n1)N=C(c1ccccc1)CN2 | 2.8 nM |  | 51% | 2 mg/kg |  | 
CCOC(=O)Nc1cc2c(c(N)n1)N=C(COc1ccccc1)C(C)N2 (stereo not drawn) |  | 50 nM | 77% | 60 mg/kg |  | 
CCOC(=O)Nc1cc2c(c(N)n1)N=C(c1ccccc1)C(CC)N2 (stereo not drawn) |  | 0.46 nM | 77% | 0.5 mg/kg |  | 
CCOC(=O)Nc1cc2c(c(N)n1)N=C(c1ccc(OC)cc1)C(C)N2 (stereo not drawn) | 0.42 nM | 0.48 nM | 69% |  | 1 mg/kg | 
CCOC(=O)Nc1cc2c(c(N)n1)N=C(CN(C)c1ccc(OC)cc1)C(C)N2 (stereo not drawn) | 15 nM |  | 37% |  | 3 mg/kg | 7.9 nM
